Screening data from PubChem BioAssay.
This is a sample that favours compounds with a hit; in the whole collection about 3.4% have one here.
ANO1 block – blocks the mouse calcium-activated chloride channel TMEM16A | hit rate 1.2% among 310,000 | HEK293 TMEM16A/YFP iodide influx fluorescence, ionomycin | normalized B-score (activity score, 25-100; higher = stronger inhibition) at 10 µM;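 active means ratio plate-corrected score three or more library SD toward inhibition, starting fluorescence score within five deviations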;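 further: score derived from kinetic fluorescence span divided by baseline fluorescence per well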
TMEM16A act – mouse TMEM16A channel activation, primary screen | Q8BHY3 | B-score at 10 µM | hit rate 0.3% among 340,000 | HEK293 TMEM16A/YFP-H148Q/I152L, iodide quench fluorescence; hits give low values | AID 623877;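 active means fluorescence-ratio B-score plate-corrected deviation score at least 3 library SD below zero, with starting fluorescence score within 5 deviations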;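 further: channel opened by trigger with iodide after compound preincubation; score built on the fluorescence ratio of max minus min over baseline; more negative score means more quench and so TMEM16A activation or potentiation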
IMP-1 inhibitor – blocks Pseudomonas aeruginosa IMP-1 metallo-beta-lactamase | purified IMP-1, nitrocefin hydrolysis, epi-absorbance fluorescence | inhibition, % at 5.6 µM | hit rate 0.45% among 290,000 | AID 1556;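 active means inhibition above the mean plus 3 SD of all compounds in the same screening run, cut at about 4.5% in these data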;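 further: 0% = IMP-1 with DMSO and 100% = DMSO wells lacking enzyme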
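System: purified recombinant IMP-1 beta-lactamase. Medium: Zinc- and detergent-supplemented HEPES buffer, pH 7.1. Compound: one 5.6 µM dose […]. Schedule: 15 min preincubation plus 25 min reaction at 25 °C. Technique: Epi-absorbance fluorescence, 480 nm excitation, 530 nm emission.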
VIM-2 inhibitor – blocks Pseudomonas aeruginosa VIM-2 metallo-beta-lactamase; purified VIM-2, nitrocefin hydrolysis, epi-absorbance fluorescence; hit rate 0.89% among 290,000; inhibition, % at 5.6 µM; AID 1527;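 active means inhibition above the mean of all tested compounds plus 3 SD, cutoff set per screening run, cut at about 7.5% in these data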;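 further: red hydrolysis product quenches plate fluorescence so inhibitors raise well fluorescence; 0% = enzyme with DMSO and 100% = DMSO without enzyme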
CHT allo act – human CHT allosteric activation; Q9GZV3; CHT-expressing cells, membrane potential dye, choline EC20; hits give high values; LV-AA mutant CHT in HEK293 cells; hit rate 0.49% among 310,000; B-score at 10 µM;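 active means initial fluorescence not abnormally high and integrated response B-score, plate-corrected, over 3 SD above library mean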
Target sequence (Q9GZV3 whole entry, looked up): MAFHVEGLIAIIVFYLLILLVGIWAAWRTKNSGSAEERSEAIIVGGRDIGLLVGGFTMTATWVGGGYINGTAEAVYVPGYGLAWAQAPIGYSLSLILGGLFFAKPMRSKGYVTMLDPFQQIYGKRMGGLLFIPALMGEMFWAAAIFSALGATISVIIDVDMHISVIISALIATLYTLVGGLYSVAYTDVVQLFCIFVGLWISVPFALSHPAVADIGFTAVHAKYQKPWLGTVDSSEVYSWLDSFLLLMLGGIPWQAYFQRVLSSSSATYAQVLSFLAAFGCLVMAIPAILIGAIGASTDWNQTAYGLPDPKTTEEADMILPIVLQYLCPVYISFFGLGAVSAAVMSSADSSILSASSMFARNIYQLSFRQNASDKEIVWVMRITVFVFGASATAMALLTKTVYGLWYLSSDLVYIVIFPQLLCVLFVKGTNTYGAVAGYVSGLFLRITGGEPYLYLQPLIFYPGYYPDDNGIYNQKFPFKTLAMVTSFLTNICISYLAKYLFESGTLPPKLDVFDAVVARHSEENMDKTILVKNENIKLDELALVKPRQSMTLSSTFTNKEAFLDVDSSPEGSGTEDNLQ
CHT block – inhibits the human high affinity choline transporter | Q9GZV3 | CHT-expressing cells, membrane potential dye, choline response; hits give low values | B-score at 10 µM | hit rate 0.86% among 310,000;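 active means B-score over 3 SD under the library average, and starting fluorescence ratio not unusually high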;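 further: choline stimulus applied at its EC90 after an EC20 pre-addition; B-score computed on integrated fluorescence ratio after choline addition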
An asterisk follows results filed as active; i = inactive; / = not tested or not shown.

SMILES	ANO1 block	TMEM16A act	IMP-1 inhibitor	VIM-2 inhibitor	CHT allo act	CHT block
Cc1c(N/N=C(\C#N)C(=O)c2ccccc2)c(=O)n(-c2ccccc2)n1C	/	i	-4.9	-6.1	/	/
Cc1ccc(CNC(=O)C2CCCN2C(=O)Nc2ccc(F)cc2)cc1 (stereo unspecified)	i	i	1.3	-3.0	i	i
O=C(N/N=C/c1cc([N+](=O)[O-])ccc1O)c1cc(-c2ccccc2)nc2ccccc12	25*	i	-3.0	-2.1	i	i
CCOC(=O)c1cc2c(C)n(-c3ccc(C)cc3)c(C)c2ccc1=O	100*	i	-4.1	-2.1	i	i
CC(C)CN(C(=O)Cn1c(C(F)(F)F)nc2ccccc21)c1c(N)n(Cc2ccccc2)c(=O)[nH]c1=O	/	i	/	/	/	/
CCCCC(NC(=O)Cc1c(C)c2cc3c(-c4ccccc4)coc3c(C)c2oc1=O)C(=O)O (stereo unspecified)	i	i	-3.8	8.5*	i	i
OCC[C@H]1C[C@@H](O)[C@H](O)[C@]2(Cc3ccccc3CCO2)O1	i	i	/	/	i	i
Cc1[nH]n(-c2ccccc2)c(=O)c1/C=N/NC(=O)c1cccc(F)c1	i	i	-4.5	-1.7	i	i
COc1ccc(N2CCN(c3nc(Cl)nc(N4CCOCC4)n3)CC2)cc1	i	i	-2.9	-0.5	i	i
Cc1ccc(N2C(=O)[C@@H]3C(c4cccnc4)=NO[C@@H]3C2=O)c(C)c1	25*	i	-2.9	-2.7	i	i
Cc1ccc(C(=O)O)cc1N1C(=O)c2cccc3c([N+](=O)[O-])ccc(c23)C1=O	i	i	6.1*	1.0	i	-5.01*
O=C(CC1SC(N2CCOCC2)=NC1=O)Nc1cccc(C(F)(F)F)c1 (stereo unspecified)	/	i	/	/	/	/
COc1ccc(NC(=S)NNC(=O)c2ccco2)c(OC)c1	i	i	-3.3	-5.7	i	i
COc1ccc(N2CCN(S(=O)(=O)c3c(C)n(C)c(=O)n(C)c3=O)CC2)cc1	i	i	-2.0	-1.5	i	i
Cc1cccc(NC(=O)/C(=C\c2ccco2)NC(=O)c2cccs2)c1	i	i	-1.6	-1.3	i	i
Cc1ccccc1Nc1nc(Nc2ccccc2C)nc(SC2=NCCS2)n1	25*	i	-5.4	-2.9	i	i
Cc1nn2c(-c3cccc(NC(=O)c4ccco4)c3)nnc2c2ccccc12	i	i	3.3	9.8*	i	i
CCC(C)c1c(O)nc(SCC(=O)c2ccccc2)[nH]c1=O (stereo unspecified)	i	i	4.7*	-1.4	i	i
O=c1[nH]c(CSc2nc3ccccc3[nH]2)nc2c1cnn2-c1ccccc1	100*	i	-2.9	-2.4	i	i
O=C(COC(=O)CCN1C(=O)C2CC=CCC2C1=O)Nc1ccc([N+](=O)[O-])cc1 (stereo unspecified)	/	i	/	/	/	/
COc1ccccc1NC(=O)NC1(C(=O)N2CCC(C)CC2)CCCCC1	i	i	-4.0	-2.1	i	i
CC1CCN(S(=O)(=O)c2ccc3c(c2)c(=O)c(C(=O)N2CCOCC2)cn3C)CC1	i	i	-2.5	-2.0	i	i
O=C(Nc1cccc(C(F)(F)F)c1)N1CCC(c2nc(-c3ccc(F)cc3)no2)CC1	25*	i	-4.0	-3.1	i	i
CCc1nn(CC(=O)NCCCN(C)Cc2ccccc2)c(=O)c2cc3sc(C)cc3n12	i	i	-1.2	9.0*	i	i
Cc1cc(Nc2ccc(C)c(C)c2)c2ccccc2n1	i	i	-0.5	8.6*	i	i
SMILES	ANO1 block	TMEM16A act	IMP-1 inhibitor	VIM-2 inhibitor	CHT allo act	CHT block
O=C(Cn1c(=O)oc2cc(S(=O)(=O)N3CCCC3)ccc21)NCc1ccc(F)cc1	i	i	-4.7	7.9*	i	i
Cc1cc(C)cc(NC(=O)C2CCN(c3nccs3)CC2)c1	i	-14.4*	-2.3	-2.6	i	i
CC(C)Cn1c(N)c(C(=O)COC(=O)C2CC(=O)N(Cc3ccccc3Cl)C2)c(=O)n(C)c1=O (stereo unspecified)	i	-4.62*	-1.5	-0.1	i	i
CCN1CCN(c2nc3c(c(=O)n(C)c(=O)n3C)n2CCSc2ncccn2)CC1	i	i	-2.1	-0.7	i	-7.48*
O=C(NC(=S)Nc1ccc(S(=O)(=O)N2CCCCC2)cc1)c1ccc(Cl)cc1	i	i	-2.3	-5.0	i	i
CCN1C(=O)[C@H]2[C@@H](c3ccc(-c4ccc(OC)cc4)cc3)N3CCC[C@@]3(C(=O)OC)[C@H]2C1=O	i	i	/	/	i	i
COc1cc2ccccc2cc1C(=O)N(CCN(C)C)c1nc2c(F)cc(F)cc2s1	25*	i	-0.3	0.7	i	i
COc1ccc2c(C)c(CCC(=O)NCCCN3CCCC3=O)c(=O)oc2c1C	i	i	-3.5	-5.2	i	i
CCOc1cc(C(=O)OCC(=O)N(C)c2ccccc2)cc(OCC)c1OCC	i	i	12.2*	0.4	i	i
CCOC(=O)c1sc(NC(=O)CSc2n[nH]c(-c3ccccc3)n2)c(C#N)c1C	100*	i	-3.5	-2.4	i	i
CCC(=O)NNC(=S)NC(=O)c1ccc(C)cc1	i	i	1.0	-1.4	i	i
Cc1ccc(C(=O)N2CCN(c3ccc(F)cc3)CC2)cc1S(=O)(=O)N1CCCCC1	i	i	-2.8	-0.8	i	i
CC(C)OC(=O)c1ccc(Cn2nnc3ccccc3c2=O)cc1	100*	i	-1.5	-1.9	i	i
Cc1ccc(NC(=O)CSC2=C(C#N)C(c3ccco3)C3=C(CC(C)(C)CC3=O)N2)cc1 (stereo unspecified)	i	i	-3.7	-5.2	i	i
CCN(CC)c1ccc2c(c1)OC(N)=C(C#N)C2c1cccnc1 (stereo unspecified)	i	i	9.6*	6.1	i	i
CSc1nnc(-c2ccccc2)o1	i	i	-2.0	-1.4	i	i
COC(=O)c1sc(-c2ccc(C(C)(C)C)cc2)cc1NC(=O)c1ccccc1C(=O)O	100*	i	-2.8	-2.7	i	i
CN(CC(=O)Nc1cccc(F)c1)C(=O)CN1C(=O)C2CCCCC2C1=O (stereo unspecified)	/	i	/	/	/	/
O=C(CCc1nc2ccccc2c(=O)[nH]1)Nc1ccc(F)cc1	i	i	-1.7	-2.2	i	i
Nc1nc(Cl)cc(N2CCCC2)n1	i	i	-2.1	-1.3	i	i
Cc1ccnc(NC(=O)CCc2c(C)nc3ncnn3c2C)c1	i	i	1.3	-2.3	i	i
CCOC(=O)COc1cc(OCC(=O)OCC)c2c3c(c(=O)oc2c1)CCCC3	i	i	-2.2	9.4*	i	i
Cc1ccc(S(=O)(=O)N/N=C/c2ccccc2F)cc1[N+](=O)[O-]	i	i	5.9*	-0.8	i	i
O=C(Nc1ccc(S(=O)(=O)N2CCCCC2)cc1)c1ccc(CN2CCOCC2)cc1	100*	i	-2.4	-1.8	i	i
